Assay: Toxicity liver stage against HepG2, at 10uM
Type: cell-based
Set-up: test concentration 10 uM, cell line HepG2-A16-CD81EGFP
Conditions: human, HepG2-A16-CD81EGFP cells; read-out: INHIBITION
Outline: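 Uninfected HepG2-A16-CD81EGFP cells, 3 × 10^3 per well, 1536-well, plated on prespotted compound at 10 μM final, parasite-free screening media added to match infected plates; puromycin 10 μM positive, DMSO 0.5% negative; run in parallel with 48 h PbLuc assay at 37 °C, 5% CO2; viability by CellTiter-Glo luminescence, normalized to controls.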

| Compound | cytotoxicity at 10 µM |
| --- | --- |
| O=C(CCC(=O)Nc1nnc(C2CCCCC2)s1)NCC1CCCO1 (centres undefined) | -7.7% |
| O[C@@H]1C[C@@H](c2nc(Cc3ccccc3)no2)N(Cc2ccc(F)cc2)C1 | 0.296% |
| Cc1ccc(CNC2(Cc3cc(-c4cccc(O)c4)on3)COC2)o1 | -0.873% |
| O[C@@H]1C[C@@H](c2nc(-c3ccc(F)cc3)no2)N(C2CCOCC2)C1 | 4.51% |
| CN1Cc2ccccc2N(CC(O)C(F)(F)F)CCC1=O (centres undefined) | 0.905% |
| Cn1ccc2ccc(C(=O)N3CC[C@@]4(O)CCCC[C@H]4C3)cc21 | -46.6% |
| Cn1cc(C2SCC(=O)Nc3c2cnn3C(C)(C)C)cn1 (centres undefined) | -6.24% |
| COC[C@]12COC[C@H]1CN(C(=O)c1ccc(F)cc1C)C2 | -135% |
| CCn1cc2c(n1)CN(S(=O)(=O)c1ccc(C)cc1)CC2COC (centres undefined) | 5.77% |
| N#Cc1cccc(N2CCCC3(CN(C(=O)[C@H]4CCCO4)CCO3)C2)c1 (some centres undefined) | 3.53% |
| Cc1nc(CO[C@@H]2CN(Cc3ccco3)[C@@H]3COC[C@@H]32)cs1 | 5.66% |
| Cc1cccc(CN2CCc3ncnc(Oc4cccnc4)c3CC2)n1 | -139% |
| Cc1nc([C@H]2C[C@@H]3CCN(C(=O)c4ccnnc4)C[C@H]3O2)sc1C | 1.01% |
| O=C(Cc1ccccn1)N1CCn2cc(Cn3cncn3)nc2C1 | -129% |
| CN1CCCN(Cn2nc(-c3ccccc3F)ccc2=O)CC1 | 9.77% |
| CCOC(=O)CSc1ccc(-c2nc(C)no2)cn1 | -15.2% |
| Cc1noc(C2CCN(c3oc(C)nc3C#N)CC2)n1 | -6.32% |
| CCOC1Sc2nnc(C)n2N=C1c1ccc(Br)cc1 (centres undefined) | -2.92% |
| CCOCc1cccc(S(=O)(=O)Nc2ccn(CC)n2)c1 | 4.84% |
| CN(C)C(=O)c1cn[nH]c1C1CCCN1Cc1c[nH]cn1 (centres undefined) | -3.3% |
| O=C(c1cnco1)N1CCC(Cc2ccc3ncccc3c2)CC1 | 7.22% |
| Cc1cc(-c2cc(N)c(=O)n(CC(=O)NC3CCCC3)n2)c(C)o1 | 4.39% |

| Compound | cytotoxicity at 10 µM |
| --- | --- |
| CC1(C(=O)N2CCN(c3ncccn3)CC2)CNCCO1 (centres undefined) | -0.79% |
| CC(=O)OCc1ccc(CN2CCCCCC2c2cc(C)no2)o1 (centres undefined) | -13.1% |
| O=C(C1CCCC1)N1CCCC(c2nc(O)cc(-c3ccncc3)n2)C1 (centres undefined) | -16.9% |
| Cc1ccc(Br)cc1NC(=O)NC1CCC2(C1)OCCO2 (centres undefined) | 15.6% |
| CCNC(=O)CN(CC)S(=O)(=O)c1c(Br)cc2[nH]c(=O)oc2c1Cl | 9.69% |
| CC(C)(C)OC(=O)N[C@H]1CCN(C(=O)c2cc(Cl)c[nH]2)C1 | -2.84% |
| CC(C)(C)OC(=O)NCCC(=O)NCC(O)c1cccc(F)c1 (centres undefined) | -2.48% |
| CC(NC(=O)N1CCC1)c1ccc(S(C)(=O)=O)cc1 (centres undefined) | -4.22% |
| Cc1ncc2c(n1)CN(Cc1cn3ccsc3n1)CC2 | -9.06% |
| O=C(O)c1csc(S(=O)(=O)Nc2c(F)cccc2-n2cccn2)c1 | -7.32% |
| O=C(c1ccoc1)N1CCN(Cc2ccccc2F)CC1 | -13.2% |
| Cc1cccc(-c2noc(CN3CCc4c(ncn4C4CC4)C3)n2)c1 | 4.95% |
| CN(Cc1nccn1C)S(=O)(=O)Cc1cccc(C#N)c1 | 4.16% |
| CN(C)S(=O)(=O)N1CCN(C(=O)c2cc(-c3ccccc3)[nH]n2)CC1 | -0.665% |
| CCN1CCN(S(=O)(=O)c2cn(C(C)C)cn2)c2ccccc21 | -4.3% |
| Cc1nccn1CCCNc1ncccc1C#N | -9.09% |
| CN(Cc1cnn(C)c1)C(=O)c1ccc(Cl)c(N2CCNC2=O)c1 | -10.8% |
| Cc1ccc(C(NCC(=O)N2CCNC(=O)C2)C(F)(F)F)cc1 (centres undefined) | -8.3% |
| COc1ccc(NC(C)c2nnnn2-c2ccccc2)cn1 (centres undefined) | 3.99% |
| COCCOCCNc1cncc(Br)c1 | -1.33% |
| Cc1cc(C(=O)Nc2ccn(CCCN3CCCC3)n2)c(C)o1 | -7.12% |
| O=C(NC1(c2cccc(F)c2)CCOCC1)c1ccoc1 | -9.41% |

| Compound | cytotoxicity at 10 µM |
| --- | --- |
| Cc1cc(C(=O)N2CCCC(n3ccnc3C)C2)c(C)s1 (centres undefined) | -16% |
| CC1CCCN(CCNC(=O)c2cncnc2C(C)C)C1 (centres undefined) | -10.6% |
| COc1ccc(CNC(=O)NCC2CCOC2)c(C(F)(F)F)c1 (centres undefined) | -8.28% |
| CS(=O)(=O)NCc1nnc2n1CCN(Cc1nccs1)C2 | -75.7% |
| Cc1ccc(N2CCC3(CCCN(C(=O)c4cnccn4)C3)C2)nn1 (centres undefined) | 1.14% |
| CC(C)N1CCO[C@H]2CN(C(=O)c3ccc(N(C)C)cc3)C[C@H]21 | 3.19% |
| FC(F)(F)c1ccc(-c2cc(NC3CCNCC3)nc3[nH]ccc23)nc1 | -0.608% |
| Cn1cc(C(=O)N2CCC(c3nccn3Cc3ccncc3)CC2)cn1 | -0.658% |
| CCc1c(C(=O)N2CCC3(CC(=O)NC3=O)C2)csc1C (centres undefined) | 1.62% |
| CC(C)CCN1CC2(CCN(C3CCCOC3)CC2)OC1=O (centres undefined) | 6.31% |
| C=C(C)COc1ccccc1C(=O)N1CCC2(CC1)CN(C)CCN2C | -50.2% |
| Cc1cc(C(=O)N2CCC3(CCNCC3)CC2)c2cccc(C)c2n1 | -15.6% |
| CC(C)NC(=O)N1CCC(c2nccn2C(C)C)CC1 | -6.77% |
| Cc1cnccc1CN1CCN(C)C2(CCC(=O)N(CC3CC3)CC2)C1 (centres undefined) | -3.51% |
| COCCOC1CCN(C(C(=O)O)c2ccc(OC)c(F)c2)CC1 (centres undefined) | 7.42% |
| CC(=O)N1C[C@H](NS(=O)(=O)Cc2cccc(Cl)c2)[C@@H](C(C)C)C1 | -1.73% |
| Cc1nc2c(c(NCCc3nc(C)c(Cl)s3)n1)CCNCC2 | -9.28% |
| CCc1cc(NCC(O)CN2CCCC2)ncn1 (centres undefined) | 6.09% |
| O=C(Cc1ccncc1)N(CCO)CCSc1ccc(Cl)cc1 | 2.59% |
| COCC[C@]1(O)CCN(Cc2ccccn2)C[C@H]1C | -7.72% |
| O=C(c1cc(-n2cccn2)ccc1Cl)N1CCC(N2CCCC2=O)CC1 | -2.08% |
| CCn1ncc(CN2CCCC(C(=O)c3ccc(Cl)cc3)C2)c1C (centres undefined) | 0.522% |

| Compound | cytotoxicity at 10 µM |
| --- | --- |
| Cc1cc(N2CCC(C(=O)O)(n3ccc(C(C)C)n3)CC2)nc(N)n1 | 0.445% |
| Cc1nc2c(C)cccc2cc1C(=O)N1CCC2(CCCNC2)C1 (centres undefined) | -10.3% |
| COc1ccc(NC2(C(=O)N3CCCn4cncc4C3)CCCC2)cc1 | 10.2% |
| Cc1nc(O)cc(CCNC(=O)c2ccccc2N2CCCC2)n1 | 10.4% |
| CCCn1ccnc1CN1C[C@@H](CN2CCCCC2)[C@@H](CO)C1 | 0.945% |
| CCCOC1CCCN(C(=O)c2cc(CN(CC)CC)c(CC)o2)C1 (centres undefined) | 10.1% |
| CN(C)c1nc2c(c(N3CCC(O)CC3)n1)CN(CC1CCNC1)CC2 (centres undefined) | -10.5% |
| COCC(O)CNC(=O)c1cnc(-c2ccccc2)nc1O (centres undefined) | -10.2% |
| Cc1ccc(NC2CCN(C(=O)c3ccc4c(c3)CCC4)CC2)nn1 | -8.19% |
| COc1ccc(CN2CCCN(C(=O)C(C)n3ccnc3)CC2)cc1 (centres undefined) | -14.1% |
| CC(C)c1nc(C(=O)NCCn2ccnc2)nn1-c1cccc(F)c1 | -7.64% |
| COC(=O)c1ccc(N2CCN(CCC#N)C(C)C2)cc1 (centres undefined) | -11.3% |
| COc1c(CNCCNC(=O)Cc2ccc(F)cc2)c(C)nn1C | -3.09% |
| CC(C)(C)c1cnc(CN2CCCC2Cn2cccn2)o1 (centres undefined) | -9.6% |
| Cn1c(C2CC2)nc2c1CCN(CCOc1ccc(C#N)cc1)C2 | -9.39% |
| COC(=O)C(c1cc(F)ccc1F)N(C)C(=O)c1cccnc1O (centres undefined) | -0.289% |
| CC(C)CCCNC(=O)Nc1ccc(F)c(C(N)=O)c1 | -2.73% |
| COCCc1noc(CN2CCCCC2Cn2nc(C)cc2C)n1 (centres undefined) | 0.962% |
| CCn1cc(C(=O)NCc2csc(Br)c2)cn1 | 4.84% |
| Cc1oc(C)c(C(=O)N2CCCN(Cc3cscn3)CC2)c1C | 6.88% |
| CC(c1nc(C2CC2)no1)N1CCN(Cc2ccsc2)CC1 (centres undefined) | 0.993% |
| CCOc1ccc(Br)cc1C1CCCCN1 (centres undefined) | 7.16% |

| Compound | cytotoxicity at 10 µM |
| --- | --- |
| NCCc1cc(N2CCOCC2)nc(NC2CC2)n1 | 0.881% |
| Cc1cc(N2CCN(Cc3cn(C)nc3C)CC2)cc(C2CCNC2)n1 (centres undefined) | 0.39% |
| OCCN(Cc1ccncc1)CC1(c2ccc(Cl)cc2)CCCC1 | 13.8% |
| CN1CC[C@H]2OCC[C@@H](C(=O)NCc3ccco3)[C@@H]2C1 | -78% |
| Cn1cnc2c1C(COCc1ccccc1)N(Cc1ccccn1)CC2 (centres undefined) | 9.82% |
| CS(=O)(=O)N1CCOCC2(CCN(C(=O)c3cccnc3)CC2)C1 | -10.1% |
| COCC1CC2(CCN(C(=O)c3occc3C)CC2)CN1C(C)C (centres undefined) | 12% |
| CNC(=O)[C@H]1C[C@@H]2CCN(CCc3ccccc3)C[C@@H]2O1 | -81.7% |
| CN1CC(=O)N(c2cccc(F)c2)CC12CCN(Cc1cnn(C)c1)C2 (centres undefined) | -5.87% |
| CCCN1CCCn2c(nc(CNC(=O)c3ccsc3)cc2=O)C1 | 6.89% |
| c1coc(CN2CCn3c(COCC4CC4)nnc3C2)c1 | 6.28% |
| CCc1cnc(N2C[C@H]3CN(Cc4csc(C)n4)C(=O)[C@H]3C2)nc1 | 9.43% |
| Cc1nc(CN2CC3(CCN(c4ncccn4)C3)CC2=O)cs1 (centres undefined) | 5.31% |
| COCCO[C@H]1CCN(C(=O)c2ccno2)[C@H]1Cc1ccncc1 | -78.1% |
| O=S(=O)(NCC1COCc2c(-c3ccncc3)nnn2C1)C1CC1 (centres undefined) | -80.9% |
| CC(C)N1CCO[C@H]2CN(C(=O)Cc3cccs3)C[C@H]21 | 7.07% |
| CN(C)CCOCC1CN(Cc2ccoc2)Cc2nnn(C)c21 (centres undefined) | -1.53% |
| CNC(=O)CN1CCOCC2(CCCN(Cc3cccnc3)C2)C1 (centres undefined) | -6.02% |
| O=C1[C@@H]2CC[C@@H](CN(Cc3ccccc3OC(F)F)C2)N1CC1CC1 | -6.17% |
| CCCn1cc(C(=O)NC2CCC(n3cnnc3)CC2)c(C)n1 (centres undefined) | 0.642% |
| Cc1cccc(C(=O)N2C[C@@H]3CC[C@H]2CN(S(=O)(=O)N(C)C)C3)n1 | 7.4% |

Reference: ChEMBL document CHEMBL4513216, “Probing the Open Global Health Chemical Diversity Library for Multistage-Active Starting Points for Next-Generation Antimalarials” (ACS Infect Dis, 2020)
